This is a sample that favours compounds with a hit; in the whole collection about 1.4% have one here.
Fh CTSL1 inh = blocks F. hepatica cathepsin L1 in PFM18AAP counter-screen. inhibition, % at 5.96 µM. AID 1906. recombinant F. hepatica cathepsin L1, Z-Leu-Arg-MCA fluorescence. hit rate 0.49% among 300,000;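 active = inhibition above the mean of all tested compounds plus 3 SD, set per screening campaign, cut at about 17% in these data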;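 note: 0% = plate median of test compound wells and 100% = 1 µM Z-Phe-Ala-diazomethylketone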
ATG4B inh = blocks human ATG4B protease cleavage of LC3 substrate; Q9Y4P1; inhibition, % at 8.33 µM; hit rate 0.51% among 340,000; ATG4B cleavage of LC3-PLA2, NBD-HPC fluorescence, 1 h; AID 504462; in the data active = inhibition above about 40%
Target sequence (Q9Y4P1 whole entry, looked up): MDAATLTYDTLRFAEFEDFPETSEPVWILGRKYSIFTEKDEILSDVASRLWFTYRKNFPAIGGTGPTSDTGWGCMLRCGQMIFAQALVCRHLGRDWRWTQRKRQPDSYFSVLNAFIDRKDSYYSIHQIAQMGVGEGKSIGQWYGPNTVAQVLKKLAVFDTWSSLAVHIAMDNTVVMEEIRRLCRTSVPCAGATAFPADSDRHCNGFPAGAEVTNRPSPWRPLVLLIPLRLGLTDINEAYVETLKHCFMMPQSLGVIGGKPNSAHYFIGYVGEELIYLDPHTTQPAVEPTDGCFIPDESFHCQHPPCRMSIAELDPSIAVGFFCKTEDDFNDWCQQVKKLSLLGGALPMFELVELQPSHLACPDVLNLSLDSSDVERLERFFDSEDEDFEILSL
Diaphorase inh = counter-screen for diaphorase-based assays: diaphorase inhibitors and chemical oxidizers; inhibition, % at 20 µM; diaphorase resazurin-to-resorufin fluorescence, NADH, 16 min; bacterial (C. kluyveri) enzyme, not human; hit rate 0.69% among 190,000;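 active = primary screen inhibition at 20 µM above a set limit, cut at about 50% in these data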;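 note: plate controls were DMSO with full reaction for no effect and wells lacking NADH for full effect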
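Assay system – diaphorase enzyme from Clostridium kluyveri · Amount – diaphorase 0.14 U/mL (working solution) · Times – reaction incubation of 16 min at room temperature · Controls – No-NADH positive control and DMSO neutral control · Signal – resorufin fluorescence 544/590 nm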
Diaph act CS = diaphorase activation or chemical reduction counter-screen; Diaphorase/resazurin coupled assay, resorufin fluorescence, 16 min; hits give high values; 1 = vehicle wells, 0 = NADH-free wells; activation factor at 20 µM; hit rate 0.005% among 190,000;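 active = diaphorase activity raised at least twofold by the compound at 20 µM; inactive = activation factor below 2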
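Material: purified diaphorase enzyme from Clostridium kluyveri / Medium: HEPES pH 7.4 buffer with MgCl2 and Tween 20 / Schedule: enzyme reaction of 16 min at room temperature / Measured by: resorufin fluorescence, excitation 544 nm, emission 590 nm / Evaluation: rise in resorufin formation, marking diaphorase activation or chemical reduction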
HKDC1 inh = blocks human hexokinase HKDC1 activity | Q2TB90 | recombinant HKDC1, G6PDH/diaphorase resazurin coupled fluorescence | inhibition, % at 20 µM | hit rate 0.16% among 340,000;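 active = inhibition above about 35% when tested at 20 µM, limit read from the data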;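 note: plate controls were DMSO wells with enzyme for no effect and DMSO wells lacking enzyme for full effect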
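System: Recombinant HKDC1 hexokinase | Amount: HKDC1 at 5 µg/mL | Reagent: Glucose with 1 mM ATP | Doses: Single 20 µM dose | Incubation: Reaction time 90 min, room temperature, protected from light | Signal: Coupled resazurin fluorescence, excitation 525 nm, emission 613 nm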
ATG4B conf = ATG4B (human) inhibition, single-dose confirmed; ATG4B protease fluorescent substrate cleavage assay; hit rate 92% among 320; inhibition, % at 8.33 µM; shares compounds with ATG4B inh; in the data active = inhibition above about 39%
PLA2 ctr = counter-screen for ATG4B inhibitors: human phospholipase A2; shares compounds with ATG4B inh; purified PLA2, NBD-C6-HPC fluorescence, 45 min; inhibition, % at 8.33 µM; hit rate 66% among 1,600; AID 588402; in the data active = inhibition above about 50%
Target sequence (P04054 whole entry, looked up): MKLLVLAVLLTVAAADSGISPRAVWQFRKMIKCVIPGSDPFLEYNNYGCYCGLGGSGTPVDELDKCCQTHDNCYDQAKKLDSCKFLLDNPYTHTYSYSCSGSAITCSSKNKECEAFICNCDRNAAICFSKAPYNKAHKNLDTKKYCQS
The depositor's hits bear a star; / = not tested or not shown.

SMILES	Fh CTSL1 inh	ATG4B inh	Diaphorase inh	Diaph act CS	HKDC1 inh	PLA2 ctr	others
CN1C(=O)C(C)(C)N(C(=O)c2cccc([N+](=O)[O-])c2)c2ccccc21	1	-4	/	/	-6	/
Cn1c(=O)oc2cc(S(=O)(=O)NCCC(=O)N3CC=C(c4ccccc4)CC3)ccc21	2	-4	22	0.8	-7	/
O=C1CCCCC1Nc1ccc2ccccc2c1 (stereo not given)	/	3	/	/	10	/
CCN1CCN(c2c(Cl)cccc2NC(=O)c2ccc3c(c2)OCCO3)CC1	0	65*	1	1	0	67*
O=C(c1cc(-c2ccccc2)on1)N1CCc2ccccc2C1	1	41*	-7	1.1	-5	52*
CCOC(=O)CCN(C(=O)Nc1ccccc1)C1CCCCC1	/	-15	/	/	-10	/
COC(=O)c1ccc(C(=O)N2CCCC(Nc3ccc(C(C)C)cc3)C2)cc1 (stereo not given)	1	81*	/	/	2	82*
O=C(N/N=C/c1cc([N+](=O)[O-])ccc1O)Nc1ccccc1	1	1	/	/	-13	/
O=C(c1ccc(Cl)c(S(=O)(=O)N2CCCCC2)c1)N1CCCC(C(F)(F)F)C1 (stereo not given)	/	10	/	/	-3	/
Fc1ccc2c(c1)C(c1ccc(N3CCOCC3)cc1)=NNC(c1cccs1)=N2	6	65*	28	0.7	0	70*
O=C(COc1ccc(Br)cc1)NCCNC(=O)c1ccccn1	3	-1	/	/	-2	/
CN(Cc1cccc(Cl)c1Cl)C(=O)c1cc(S(=O)(=O)N2CCOCC2)ccc1F	/	-2	/	/	-2	/
Cc1ccccc1N=C1NC(=O)/C(=C/c2cccn2-c2cccc(C(=O)O)c2)S1	/	43*	19	0.8	14	5	ATG4B conf=59*
CC(NC(=O)COc1ccccc1-c1ccccc1)c1ccccc1 (stereo not given)	5	42*	9	0.9	0	52*
Cc1cccc(C)c1N1CCN(C(=O)Nc2ccc3c(c2)OCCO3)CC1	2	44*	21	0.8	-3	63*
Cc1cc(S(=O)(=O)NC(C)c2nnc3ccccn23)ccc1Br (stereo not given)	/	-10	/	/	-2	/
Cc1sc2nc(CSc3ccccc3)nc(N3CCN(C)CC3)c2c1C	0	25	15	0.8	-2	/
O=C(Nc1ccccc1-c1ccccc1)c1ccc(Cl)c([N+](=O)[O-])c1	-1	41*	4	1	19	36
COc1ccc(Br)cc1CNC(=O)C1CCN(S(=O)(=O)N2CCC(C)CC2)CC1	-3	42*	13	0.9	-6	42	ATG4B conf=67*
COc1cccc(NC(=O)NC2CCCc3ccccc32)c1 (stereo not given)	-4	62*	10	0.9	-6	62*
Cc1ccc(C)c(NC(=O)COC(=O)CNC(=O)C2CCCCC2)c1	/	-4	/	/	0	/
NC(=O)c1ccc(NC(=O)COC(=O)CCN=C2NS(=O)(=O)c3ccccc32)cc1	/	-34	/	/	-6	/
Cc1ccccc1-c1nnn(Cc2ccc(F)cc2Cl)n1	-5	44*	/	/	-1	46
Cc1ccc(C(C)NC(=S)NCc2ccc(F)cc2)c(C)c1 (stereo not given)	-1	44*	/	/	11	52*
Cc1cc(N/N=C/c2cccc(F)c2)nc(NCc2ccccc2)n1	0	73*	/	/	2	80*
SMILES	Fh CTSL1 inh	ATG4B inh	Diaphorase inh	Diaph act CS	HKDC1 inh	PLA2 ctr	others
O=C1c2ccccc2C(=O)c2c1ccc1c(=O)n(C3CCCCC3)[nH]c21	2	-5	24	0.8	26	/
CC(CNC(=O)c1ccc(OC2CCN(Cc3ccccn3)CC2)cc1)c1ccccc1 (stereo not given)	1	/	/	/	/	/
O=C1C(NS(=O)(=O)c2cccs2)=C(N2CCN(c3cccc(Cl)c3)CC2)C(=O)c2ccccc21	-1	46*	41	0.6	16	65*
O=C(NCc1nnc2c3ccccc3c(-c3ccccc3)nn12)c1ccc(Cl)cc1	2	42*	26	0.7	14	58*
O=S(=O)(Nc1nc(-c2sccc2Cl)cs1)c1cc(Cl)ccc1Cl	-2	88*	22	0.8	23	77*
COc1ccccc1-c1cc(C(=O)N2CCCc3ccccc32)no1	3	26	23	0.8	-1	/
O=C(CSc1nnc(COc2ccc(Cl)cc2)n1Cc1ccco1)c1ccccc1F	-2	44*	16	0.8	1	34	ATG4B conf=57*
O=C(O)COc1ccccc1Cc1ccccc1	2	3	8	0.9	-4	/
CN1CCN(NC(=O)c2ccc(Cl)c([N+](=O)[O-])c2)CC1	1	-11	19	0.8	6	/
COc1cc(NC(=O)CN2C(=O)c3ccccc3S2(=O)=O)cc(OC)c1	/	-21	/	/	2	/
Cc1nc(CSc2ccc(Cl)cc2)cc(NCc2ccccc2)n1	-1	73*	11	0.9	-1	79*
CC(C)(C)C(=O)Nc1nnc(CSCc2ccccc2F)s1	-1	40*	5	1	-3	40	ATG4B conf=59*
CCOc1c(OC(C)=O)ccc(/C=C2\N=C(SCC)SC2=O)c1[N+](=O)[O-]	0	22	18	0.8	15	/
COC(=O)[C@@H](Cc1ccccc1)NC(=O)Cn1cnc2c(SC)nc(N)nc21	/	/	/	/	-1	/
Nc1c(C=C2C=CC(=O)C=C2)c(=O)nc2snc(SCc3ccccc3)n12	5	40*	/	/	6	32	ATG4B conf=76*
CN(C)S(=O)(=O)c1ccc(C(=O)Nc2ccccc2C(=O)NCCCN2CCOCC2)cc1	/	-8	/	/	-3	/
Cc1oc2ccc(OC(=O)c3cccs3)cc2c1C(=O)OC(C)C	0	5	9	0.9	2	/
CCc1cccc(C)c1NC(=O)COC(=O)c1c2c(nc3ccccc13)/C(=C\c1cccs1)CCC2	-3	46*	10	0.9	-4	47
CCCN(C(=O)C1CCN(S(=O)(=O)c2ccc(OC)c(OC)c2)CC1)C1CCS(=O)(=O)C1 (stereo not given)	-4	-5	/	/	0	/

Source: PubChem BioAssay (several laboratories)
